Measured values from different studies.
Each line is one published result; the experiments were not run side by side.
Target: Casein kinase I isoform delta (CSNK1D, Homo sapiens, UniProt P48730)

Cc1cc(NC(=O)c2cccc3cc(-c4cccc5[nH]nc(N)c45)ccc23)ccc1F
activity vs control (enzyme activity, inhibitor; 0.1 µM): 96%

CNc1cccc2cc(C(=O)Nc3ccc(C(=O)O)cc3)c(=O)[nH]c12
inhibition (enzyme activity, inhibitor; 10 µM): 25%

CS(=O)(=O)Nc1cccc(-c2csc(NC(=O)CSc3nc4nccnc4c(=O)n3CCc3ccccc3)n2)c1
inhibition (enzyme activity, inhibitor; 10 µM): 10%

Nc1cnc(N2CCc3cc(S(=O)(=O)Nc4c(F)cc(Cl)cc4F)cc(N4CCCC4=O)c32)nc1
remaining binding (cell-free assay, competition with immobilised ligand; 1 µM): 98%

Cc1ccc(NC(=O)c2ccc(C)c(C(F)(F)F)c2)cc1C#Cc1nn(C2CCC(O)CC2)c2ncnc(N)c12 (stereo not shown)
remaining signal (cell-free assay; 10 µM): 88%

COc1cc2ncnc(Nc3ccc(Oc4ccccc4)c(C)c3C)c2cc1OC
inhibition (enzyme activity, inhibitor; 1 µM): 1%

Cc1nc(N2CC[C@@H](O)C2)ncc1-c1cc(C(F)(F)F)cc2[nH]ncc12
remaining binding (cell-free assay, competition with immobilised ligand; 1 µM): 95%

O=C(Nc1cnn(-c2csc(C(=O)NC3COC3)c2)c1)Nc1ccccc1Cl
remaining activity (enzyme activity, inhibitor; 5 µM): 101%

CC(C)(C)c1nc2c(s1)c1nc(N)ncc1c1ccc(NS(=O)(=O)c3c(F)cccc3F)c(F)c12
remaining activity (enzyme activity, inhibitor, radiometric; 1 µM): 79%

O=C1Nc2ccc(Cl)cc2C1=Cc1cc(Cl)c(O)c(Cl)c1
remaining signal (cell-free assay; 0.5 µM): 89.6%

Nc1c(C(=O)NCc2ccc(C(=O)NCCCC3CCCCC3)cc2)cnn1-c1ccccc1
remaining binding (cell-free assay, competition with immobilised ligand; 0.1 µM): 100%

Cc1cnc(NC2CCOCC2)nc1-n1cnc(C(=O)NC(CN)c2cc(F)cc(Cl)c2)c1 (stereo not shown)
remaining activity (enzyme activity, inhibitor, radiometric; 1 µM): 53%

O=C(Cc1cccc(Cl)c1)Nc1nc2ccccc2s1
inhibition (cell-free assay; 10 µM): > 60%

Nc1ncnc2occ(-c3ccc(NC(=O)Nc4cc(C(F)(F)F)ccc4F)cc3)c12
remaining signal (cell-free assay, inhibitor; 20 µM): 3.9%

Cc1cc(-n2nc(Cc3cc(F)cc(C(F)(F)F)c3)nc2C)ccc1C(N)=O
remaining binding (cell-free assay, competition with immobilised ligand; 1 µM): 100%

FC(F)(F)Oc1cccc(-c2cnc3ccc(-c4ccncc4)nn23)c1
activity vs control (enzyme activity, inhibitor, radiometric; 1 µM): 100%

O=C1CCc2cc(Nc3cc(OC4CCOCC4)c([N+](=O)[O-])cc3Cl)ccc2N1
remaining binding (cell-free assay, competition with immobilised ligand; 1 µM): 90%

COc1cc(Nc2cnc(C#N)c(O[C@H](C)CN(C)C)n2)ncc1-c1cnn(C)c1
remaining activity (enzyme activity, inhibitor, radiometric; 10 µM): 22%

COc1cc2c(Nc3ccc(Br)cc3F)ncnc2cc1OCC1CCN(C)CC1
remaining signal (cell-free assay; 0.5 µM): 94.4%

CN([C@@H]1CCc2c(CC(=O)O)c3cc(S(C)(=O)=O)ccc3n2C1)S(=O)(=O)c1ccc(F)cc1
remaining binding (cell-free assay, competition with immobilised ligand; 1 µM): 100%

COc1cc2c(N3CCN(C(=O)Nc4ccc(OC(C)C)cc4)CC3)ncnc2cc1OCCCN1CCCCC1
remaining signal (cell-free assay; 0.5 µM): 90.9%

CO[C@@H](C)c1c(Nc2ccc([C@H](N(C)C(=O)C3CCS(=O)(=O)CC3)C(F)(F)F)cc2)cnc2cc(Cl)nn12
remaining binding (cell-free assay, competition with immobilised ligand; 1 µM): 88%

CC/C(=N\NC(=O)NCc1cccc(O)c1)c1ccc(O)c(C)c1O
inhibition (enzyme activity, inhibitor; 0.1 µM): 3.7%

O=C1NC(=O)c2cc(Nc3ccc(F)cc3)c(Nc3ccc(F)cc3)cc21
remaining signal (cell-free assay; 0.5 µM): 109%

CO[C@H]1CC[C@H](CNc2ccc(S(=O)(=O)NC(=O)c3ccc(N4CCN(CC5=C(c6ccc(Cl)cc6)CC(C)(C)CC5)CC4)cc3Oc3cnc4[nH]ccc4c3)cc2[N+](=O)[O-])CC1
remaining binding (cell-free assay, competition with immobilised ligand; 1 µM): 93%
